Columns and labels:
[1] = Inhibitory activity against protein phosphatase type 2A
Outline: (§1)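 Selectivity panel of nine phosphatases, each assayed with fluorescein diphosphate at the same concentration as in the PTP-1B assay (20 μM). IC50 values (μM) reported.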

[2] = target: Dual specificity protein phosphatase 3 (Homo sapiens, UniProt P51452); assay: Inhibitory activity against VH1-related phosphatase VHR; outline: as §1
[3] = target: T1, M-phase inducer phosphatase 3 (Homo sapiens, UniProt P30307); assay: Inhibitory activity against cdc25C phosphatase; outline: as §1
T1 sequence (P30307 whole entry): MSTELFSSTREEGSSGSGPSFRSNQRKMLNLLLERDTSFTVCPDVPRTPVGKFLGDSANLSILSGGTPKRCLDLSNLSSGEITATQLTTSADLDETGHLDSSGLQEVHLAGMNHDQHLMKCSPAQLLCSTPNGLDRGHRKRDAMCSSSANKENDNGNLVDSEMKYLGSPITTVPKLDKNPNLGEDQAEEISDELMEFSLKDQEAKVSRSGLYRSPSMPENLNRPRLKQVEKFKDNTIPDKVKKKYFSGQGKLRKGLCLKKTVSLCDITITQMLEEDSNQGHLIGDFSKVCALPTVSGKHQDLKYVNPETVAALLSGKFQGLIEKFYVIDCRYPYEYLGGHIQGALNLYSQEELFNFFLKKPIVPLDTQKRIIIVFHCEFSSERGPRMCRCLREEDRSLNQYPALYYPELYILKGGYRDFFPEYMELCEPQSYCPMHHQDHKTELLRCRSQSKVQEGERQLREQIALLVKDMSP

[4] = target: T2, M-phase inducer phosphatase 2 (Homo sapiens, UniProt P30305); assay: Inhibitory activity against cdc25B phosphatase; outline: as §1
T2 sequence (P30305 whole entry): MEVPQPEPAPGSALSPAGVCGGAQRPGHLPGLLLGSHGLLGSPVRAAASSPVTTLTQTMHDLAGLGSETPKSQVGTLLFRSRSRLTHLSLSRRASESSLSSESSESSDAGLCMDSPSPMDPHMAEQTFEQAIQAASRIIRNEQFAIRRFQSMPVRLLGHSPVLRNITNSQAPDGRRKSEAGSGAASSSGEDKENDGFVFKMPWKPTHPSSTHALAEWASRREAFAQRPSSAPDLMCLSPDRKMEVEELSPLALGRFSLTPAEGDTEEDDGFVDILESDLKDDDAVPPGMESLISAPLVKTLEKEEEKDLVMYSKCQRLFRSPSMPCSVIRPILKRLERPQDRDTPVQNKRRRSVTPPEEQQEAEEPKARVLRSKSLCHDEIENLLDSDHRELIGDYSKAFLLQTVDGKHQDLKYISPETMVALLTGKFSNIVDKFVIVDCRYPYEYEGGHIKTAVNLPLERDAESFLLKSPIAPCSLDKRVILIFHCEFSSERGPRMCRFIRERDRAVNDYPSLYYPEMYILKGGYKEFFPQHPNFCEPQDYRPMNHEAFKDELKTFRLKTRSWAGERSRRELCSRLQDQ

Sequence of Dual specificity protein phosphatase 3 (P51452 whole entry): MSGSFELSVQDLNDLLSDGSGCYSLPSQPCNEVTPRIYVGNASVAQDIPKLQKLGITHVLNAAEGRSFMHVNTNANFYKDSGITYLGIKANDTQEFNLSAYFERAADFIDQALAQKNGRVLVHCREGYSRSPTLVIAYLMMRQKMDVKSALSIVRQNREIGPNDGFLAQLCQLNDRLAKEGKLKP

| SMILES | IC50 [1] | IC50 [2] | IC50 [3] | IC50 [4] |
| --- | --- | --- | --- | --- |
| COc1ccc(C(=O)c2ccc3c(-c4ccc(OCC(=O)O)cc4)nocc2-3)cc1 | > 10 µM | 181 µM | 61.7 µM | 16.1 µM |
| CCCCCCCCCCCCCCc1ccc(C(=O)c2ccc3c(-c4ccc(OCC(=O)O)cc4)nocc2-3)cc1 | – | – | 2.27 µM | 0.12 µM |
| NCc1ccc(C(=O)c2ccc3c(-c4ccc(OCC(=O)O)cc4)nocc2-3)cc1 | – | – | > 10 µM | 10 µM |

From ChEMBL document CHEMBL1149392, “PTP-1B inhibitors: cyclopenta[d][1,2]-oxazine derivatives” (Bioorg Med Chem Lett, 2006)
